Reference: ChEMBL document CHEMBL1138264, “Aromatic lipoxin A4 and lipoxin B4 analogues display potent biological activities” (J Med Chem, 2007)
Activity calls are given as the source filed them. The calls are words filed in the database; no cut-off is given here.

Key:
THP-1 [1] = assay: Increase in human THP1 cells mediated phagocytosis of apoptotic polymorphonuclear leukocytes at 0.01 pM to 1 nM after 15 mins; format: functional, cell-based
Procedure, shortened: (§1)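 THP-1 cells differentiated with 100 nM PMA for 48 h (5 × 10^5 cells/well), pretreated 15 min at 37 °C, then co-incubated 2 h at 37 °C with 1 × 10^6 human PMNs made apoptotic by 20 h culture. Vehicle was 0.1% DMSO or ethanol. After cold PBS washes, myeloperoxidase staining; % THP-1 cells containing ≥1 PMN (≥400 cells, duplicate wells); n = 3.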

THP-1 [2] = assay: Induction of F-actin rearrangement in human THP1 cells at 1 nM after 15 mins; format: functional, cell-based
Procedure, shortened: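 PMA-differentiated THP-1 cells (1 × 10^6/well) on glass coverslips, exposed to stimulus at 1 nM for 15 min. Fixed in 3.8% paraformaldehyde, permeabilized with 0.1% Triton X-100, stained with 0.33 µmol/L Oregon Green-phalloidin for 30 min. F-actin localization imaged by fluorescence microscopy (×100 oil objective); three independent experiments.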

THP-1 [3] = assay: Increase in human THP1 cells mediated phagocytosis of apoptotic polymorphonuclear leukocytes at 10 pM after 15 mins; format: functional, cell-based; procedure, shortened: as §1
THP-1 [4] = assay: Increase in human THP1 cells mediated phagocytosis of apoptotic polymorphonuclear leukocytes at 0.1 pM to 1 nM after 15 mins; format: functional, cell-based; procedure, shortened: as §1
THP-1 [5] = assay: Increase in human THP1 cells mediated phagocytosis of apoptotic polymorphonuclear leukocytes at 1 nM in presence of pan-FPR/ALXR antagonist Boc2; format: functional, cell-based
Procedure, shortened: (§2)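 PMA-differentiated THP-1 cells given Boc2 (100 µM), with or without stimulus, for 15 min at 37 °C. Then co-incubated 2 h with apoptotic human PMNs. Phagocytosis scored by myeloperoxidase staining as % THP-1 cells containing PMNs; mean ± SEM, n = 3, compared with no Boc2.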

THP-1 [6] = assay: Increase in human THP1 cells mediated phagocytosis of apoptotic polymorphonuclear leukocytes at 0.01 pM after 15 mins; format: functional, cell-based; procedure, shortened: as §1
THP-1 [7] = assay: Increase in human THP1 cells adherence to laminin after 30 mins; format: functional, cell-based
Procedure, shortened: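 THP-1 cells loaded with 1 µM BCECF-AM for 20 min at 37 °C, then resuspended at 3.3 × 10^6/mL in PBS2+ with 0.1% BSA. Cells settled 10 min on laminin-coated wells, then given agonist or vehicle for 30 min at 37 °C. Washed, lysed in NaOH/SDS, fluorescence read. Percent adherence above vehicle; three experiments, each in triplicate.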

THP-1 [8] = assay: Increase in human THP1 cells mediated phagocytosis of apoptotic polymorphonuclear leukocytes at 1 pM in presence of pan-FPR/ALXR antagonist Boc2; format: functional, cell-based; procedure, shortened: as §2
Mus musculus = assay: Decrease in zymosan-induced neutrophil accumulation in mouse model of peritonitis at 50 ug/kg, iv; format: functional, organism-based
Procedure, shortened: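 Zymosan A peritonitis in mice: analogue at 0.5-50 µg/kg given intravenously (vehicle n = 15; n = 6 per dose group), followed 5 min later by i.p. zymosan A, 1 mg in 0.5 mL sterile PBS. Peritoneal lavage at 4 h with PBS/3 mM EDTA/heparin. Cells Fc-blocked, stained with PE anti-Gr-1 and counted as neutrophils (Gr-1+). Mean ± SEM versus vehicle.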

THP-1 [9] = assay: Increase in human THP1 cells mediated phagocytosis of apoptotic polymorphonuclear leukocytes at 1 nM after 15 mins; format: functional, cell-based; procedure, shortened: as §1

Row | SMILES | Activity (THP-1 [1]) | Activity (THP-1 [2]) | Activity (THP-1 [4]) | Activity (THP-1 [5]) | Activity (THP-1 [7]) | other results
1 | CCCCC[C@@H](O)c1ccccc1/C=C/[C@@H](O)[C@@H](O)CCCC(=O)O | inactive |  |  |  |  | 
2 | CCCCC[C@H](O)[C@H](O)/C=C/c1ccccc1[C@@H](O)CCCC(=O)OC(C)(C)C |  | Active |  |  |  | Activity (THP-1 [3]): Active
3 | CCCCC[C@H](O)/C=C/C=C\C=C\C=C\[C@@H](O)[C@@H](O)CCCC(=O)O |  |  | Active | inactive |  | 
4 | CCCCC[C@H](O)c1ccccc1/C=C/[C@@H](O)[C@@H](O)CCCC(=O)O | inactive |  |  |  |  | 
5 | CCCCC[C@@H](O)c1ccccc1/C=C/[C@@H](O)[C@@H](O)CCCC(=O)OC |  | Active | Active |  | Active | Activity (THP-1 [6]): inactive; Activity (THP-1 [8]): inactive; Activity (Mus musculus): Active
6 | CCCCC[C@H](O)c1ccccc1/C=C/[C@@H](O)[C@@H](O)CCCC(=O)OC |  | Active |  | inactive | Active | Activity (THP-1 [9]): Active
